{"source": "paper PMC6445238", "about": "(Drug Design, Development and Therapy, 2019)", "assay": "MAD study, safety and tolerability", "type": "in vivo, human", "conditions": "for Oropharyngeal pain, number of subjects (%) / Subjects with any TEAEs, number of subjects (%) / Vomiting, number of subjects (%) / Abdominal discomfort, number of subjects (%) / Abdominal pain, number of subjects (%) / Anxiety, number of subjects (%) / Back pain, number of subjects (%) / Diarrhea, number of subjects (%) / Dizziness, number of subjects (%) / Epistaxis, number of subjects (%) / Erythema of eyelid, number of subjects (%) / Erythema, number of subjects (%) / Headache, number of subjects (%) / Hyperbilirubinemia, number of subjects (%) / Hyperhidrosis, number of subjects (%) / Hypoesthesia, number of subjects (%) / Insomnia, number of subjects (%) / Muscle hemorrhage, number of subjects (%) / Musculoskeletal stiffness, number of subjects (%) / Nausea, number of subjects (%) / Neck pain, number of subjects (%): N=6", "in_short": "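MAD cohorts were 6 active and 2 placebo healthy males, dosed once daily for 7 days, confined day −1 to day 8, with follow-up on day 14. Safety was monitored by vital signs, clinical labs, 12-lead ECG, physical exams, and AEs reported by subjects or observed by investigators. AEs were coded with MedDRA 19.1. Counts are given as subjects with AEs, % of the safety population. Placebo subjects were pooled.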", "data": [{"molecule": "Cc1nn(Cc2ccc(Br)cc2)c(C)c1NC(=O)CSc1ccccc1", "note": "[KM-819]", "values": [{"measurement": "Oropharyngeal pain, number of subjects (%)", "setting": "100 mg QD 7 days, young", "value": 0}, {"measurement": "Subjects with any TEAEs, number of subjects (%)", "setting": "100 mg QD 7 days, young", "value": "4 (66.7)"}, {"measurement": "Vomiting, number of subjects (%)", "setting": "100 mg QD 7 days, young", "value": 0}, {"measurement": "Abdominal discomfort, number of subjects (%)", "setting": "200 mg QD 7 days, elderly", "value": 0}, {"measurement": "Abdominal pain, number of subjects (%)", "setting": "200 mg QD 7 days, elderly", "value": "1 (16.7)"}, {"measurement": "Anxiety, number of subjects (%)", "setting": "200 mg QD 7 days, elderly", "value": 0}, {"measurement": "Back pain, number of subjects (%)", "setting": "200 mg QD 7 days, elderly", "value": "2 (33.3)"}, {"measurement": "Diarrhea, number of subjects (%)", "setting": "200 mg QD 7 days, elderly", "value": "1 (16.7)"}, {"measurement": "Dizziness, number of subjects (%)", "setting": "200 mg QD 7 days, elderly", "value": 0}, {"measurement": "Epistaxis, number of subjects (%)", "setting": "200 mg QD 7 days, elderly", "value": 0}, {"measurement": "Erythema of eyelid, number of subjects (%)", "setting": "200 mg QD 7 days, elderly", "value": 0}, {"measurement": "Erythema, number of subjects (%)", "setting": "200 mg QD 7 days, elderly", "value": 0}, {"measurement": "Headache, number of subjects (%)", "setting": "200 mg QD 7 days, elderly", "value": "1 (16.7)"}, {"measurement": "Hyperbilirubinemia, number of subjects (%)", "setting": "200 mg QD 7 days, elderly", "value": 0}, {"measurement": "Hyperhidrosis, number of subjects (%)", "setting": "200 mg QD 7 days, elderly", "value": 0}, {"measurement": "Hypoesthesia, number of subjects (%)", "setting": "200 mg QD 7 days, elderly", "value": 0}, {"measurement": "Insomnia, number of subjects (%)", "setting": "200 mg QD 7 days, elderly", "value": "1 (16.7)"}, {"measurement": "Muscle hemorrhage, number of subjects (%)", "setting": "200 mg QD 7 days, elderly", "value": "1 (16.7)"}, {"measurement": "Musculoskeletal stiffness, number of subjects (%)", "setting": "200 mg QD 7 days, elderly", "value": 0}, {"measurement": "Nausea, number of subjects (%)", "setting": "200 mg QD 7 days, elderly", "value": 0}, {"measurement": "Neck pain, number of subjects (%)", "setting": "200 mg QD 7 days, elderly", "value": "1 (16.7)"}, {"measurement": "Oropharyngeal pain, number of subjects (%)", "setting": "200 mg QD 7 days, elderly", "value": 0}, {"measurement": "Subjects with any TEAEs, number of subjects (%)", "setting": "200 mg QD 7 days, elderly", "value": "3 (50.0)"}, {"measurement": "Vomiting, number of subjects (%)", "setting": "200 mg QD 7 days, elderly", "value": 0}, {"measurement": "Abdominal discomfort, number of subjects (%)", "setting": "200 mg QD 7 days, young", "value": "1 (16.7)"}, {"measurement": "Abdominal pain, number of subjects (%)", "setting": "200 mg QD 7 days, young", "value": 0}, {"measurement": "Anxiety, number of subjects (%)", "setting": "200 mg QD 7 days, young", "value": 0}, {"measurement": "Back pain, number of subjects (%)", "setting": "200 mg QD 7 days, young", "value": "1 (16.7)"}, {"measurement": "Diarrhea, number of subjects (%)", "setting": "200 mg QD 7 days, young", "value": 0}, {"measurement": "Dizziness, number of subjects (%)", "setting": "200 mg QD 7 days, young", "value": "2 (33.3)"}, {"measurement": "Epistaxis, number of subjects (%)", "setting": "200 mg QD 7 days, young", "value": 0}, {"measurement": "Erythema of eyelid, number of subjects (%)", "setting": "200 mg QD 7 days, young", "value": 0}, {"measurement": "Erythema, number of subjects (%)", "setting": "200 mg QD 7 days, young", "value": 0}, {"measurement": "Headache, number of subjects (%)", "setting": "200 mg QD 7 days, young", "value": "5 (83.3)"}, {"measurement": "Hyperbilirubinemia, number of subjects (%)", "setting": "200 mg QD 7 days, young", "value": "1 (16.7)"}, {"measurement": "Hyperhidrosis, number of subjects (%)", "setting": "200 mg QD 7 days, young", "value": 0}, {"measurement": "Hypoesthesia, number of subjects (%)", "setting": "200 mg QD 7 days, young", "value": "2 (33.3)"}, {"measurement": "Insomnia, number of subjects (%)", "setting": "200 mg QD 7 days, young", "value": 0}, {"measurement": "Muscle hemorrhage, number of subjects (%)", "setting": "200 mg QD 7 days, young", "value": 0}, {"measurement": "Musculoskeletal stiffness, number of subjects (%)", "setting": "200 mg QD 7 days, young", "value": "1 (16.7)"}, {"measurement": "Nausea, number of subjects (%)", "setting": "200 mg QD 7 days, young", "value": "4 (66.7)"}, {"measurement": "Neck pain, number of subjects (%)", "setting": "200 mg QD 7 days, young", "value": 0}, {"measurement": "Oropharyngeal pain, number of subjects (%)", "setting": "200 mg QD 7 days, young", "value": "1 (16.7)"}, {"measurement": "Subjects with any TEAEs, number of subjects (%)", "setting": "200 mg QD 7 days, young", "value": "5 (83.3)"}, {"measurement": "Vomiting, number of subjects (%)", "setting": "200 mg QD 7 days, young", "value": "4 (66.7)"}, {"measurement": "Abdominal discomfort, number of subjects (%)", "setting": "400 mg QD 7 days, young", "value": 0}, {"measurement": "Abdominal pain, number of subjects (%)", "setting": "400 mg QD 7 days, young", "value": 0}, {"measurement": "Anxiety, number of subjects (%)", "setting": "400 mg QD 7 days, young", "value": 0}, {"measurement": "Back pain, number of subjects (%)", "setting": "400 mg QD 7 days, young", "value": "1 (16.7)"}, {"measurement": "Diarrhea, number of subjects (%)", "setting": "400 mg QD 7 days, young", "value": 0}, {"measurement": "Dizziness, number of subjects (%)", "setting": "400 mg QD 7 days, young", "value": 0}, {"measurement": "Epistaxis, number of subjects (%)", "setting": "400 mg QD 7 days, young", "value": "1 (16.7)"}, {"measurement": "Erythema of eyelid, number of subjects (%)", "setting": "400 mg QD 7 days, young", "value": "1 (16.7)"}, {"measurement": "Erythema, number of subjects (%)", "setting": "400 mg QD 7 days, young", "value": 0}, {"measurement": "Headache, number of subjects (%)", "setting": "400 mg QD 7 days, young", "value": "4 (66.7)"}, {"measurement": "Hyperbilirubinemia, number of subjects (%)", "setting": "400 mg QD 7 days, young", "value": 0}, {"measurement": "Hyperhidrosis, number of subjects (%)", "setting": "400 mg QD 7 days, young", "value": "1 (16.7)"}, {"measurement": "Hypoesthesia, number of subjects (%)", "setting": "400 mg QD 7 days, young", "value": 0}, {"measurement": "Insomnia, number of subjects (%)", "setting": "400 mg QD 7 days, young", "value": 0}, {"measurement": "Muscle hemorrhage, number of subjects (%)", "setting": "400 mg QD 7 days, young", "value": 0}, {"measurement": "Musculoskeletal stiffness, number of subjects (%)", "setting": "400 mg QD 7 days, young", "value": "1 (16.7)"}, {"measurement": "Nausea, number of subjects (%)", "setting": "400 mg QD 7 days, young", "value": 0}, {"measurement": "Neck pain, number of subjects (%)", "setting": "400 mg QD 7 days, young", "value": 0}, {"measurement": "Oropharyngeal pain, number of subjects (%)", "setting": "400 mg QD 7 days, young", "value": 0}, {"measurement": "Subjects with any TEAEs, number of subjects (%)", "setting": "400 mg QD 7 days, young", "value": "5 (83.3)"}, {"measurement": "Vomiting, number of subjects (%)", "setting": "400 mg QD 7 days, young", "value": 0}, {"measurement": "subjects withdrawn due to AEs", "setting": "MAD, headache", "value": 2}, {"measurement": "serious adverse events (SAEs) reported", "setting": "MAD, headache, considered unlikely related to KM-819", "value": 1}]}]}
